Data: ChEMBL document CHEMBL4513216, “Probing the Open Global Health Chemical Diversity Library for Multistage-Active Starting Points for Next-Generation Antimalarials” (ACS Infect Dis, 2020)

Assay: Toxicity liver stage against HepG2, at 10uM
Type: cell-based
Design: test concentration 10 uM, cell line HepG2-A16-CD81EGFP
Conditions: human, HepG2-A16-CD81EGFP cells; read-out: INHIBITION
How it was run: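 Uninfected HepG2-A16-CD81EGFP cells, 3 × 10^3 per well, 1536-well, plated on prespotted compound at 10 μM final, parasite-free screening media added to match infected plates; puromycin 10 μM positive, DMSO 0.5% negative; run in parallel with 48 h PbLuc assay at 37 °C, 5% CO2; viability by CellTiter-Glo luminescence, normalized to controls.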

Row | SMILES | cytotoxicity at 10 µM [%]
1 | Cc1cccc(C(=O)N2CCC[C@]3(C[C@@H](OCC4CC4)CO3)C2)n1 | -82.9
2 | CN(Cc1csc(-c2cccs2)n1)CC(O)CO (stereo unspecified) | -0.712
3 | CCN(CC)C(=O)[C@@H]1C[C@@H](N)CN1C(=O)c1cc2c([nH]c1=O)CCC2 | -2.79
4 | O=C(CCc1cc2n(n1)CCCNC2)N1CCSCC1 | 8.55
5 | CS(=O)(=O)N[C@@H]1CN(Cc2ccco2)C[C@@H]2CCCO[C@@H]21 | 6.15
6 | CCN(Cc1ccc2c(c1)OCCO2)S(=O)(=O)N(C)C(C)C | -9.21
7 | Cc1cc(C)nc(C2CCN(C(=O)c3cnc(N(C)C)nc3)C2)n1 (stereo unspecified) | -18.1
8 | COc1ccccc1N1CCC(N2CCOC(C(F)(F)F)C2)CC1 (stereo unspecified) | -1.45
9 | O=C(Cc1cnn(-c2ccccc2)n1)NC1CCOCC1 | -9.72
10 | Cc1ccc(CN2CCCC(c3nnc(CN4CCCC4)n3C)C2)s1 (stereo unspecified) | 0.9
11 | N#Cc1cccc(CN2CCCC2Cn2cccn2)c1 (stereo unspecified) | -2.78
12 | CC(=O)N1CCCC(C(=O)N2CCN(c3cnn(C)c(=O)c3)CC2)C1 (stereo unspecified) | 0.761
13 | CSc1ccc(C(C(=O)O)N2CCC(CO)CC2)cc1 (stereo unspecified) | 3.68
14 | Cc1ccc(CN2CCC3(CC2)C(c2ccccc2)CC(=O)N3C)o1 (stereo unspecified) | -101
15 | CCOc1cc(CNc2nnn(C)n2)ccc1OCc1ccc(Cl)cc1 | 6.04
16 | CN(C)C1CCN(C(=O)c2n[nH]c3c2CCN(CC2CCC2)C3)CC1 | 3.48
17 | Cc1ccc(Cn2c(=O)[nH]c3cccnc3c2=O)cc1 | 1.61
18 | CC(C)(C)C(O)CN1CCN(CC(=O)NC(C2CC2)C2CC2)CC1 (stereo unspecified) | 3.51
19 | CC(C)c1nc(C2CCCN(C(=O)c3nccn4ccnc34)C2)no1 (stereo unspecified) | -12.7
20 | COc1ccc(C(C)Nc2nc3c(C)nn(C)c3c(=O)n2C)cc1 (stereo unspecified) | 1.89
21 | Cc1nc[nH]c1CN1C[C@H]2CC[C@@H](C1)N(C(=O)CCc1cccnc1)C2 | -14.2
22 | CN1CCC(CNC(=O)CCSc2ccc3c(c2)OCCO3)C1 (stereo unspecified) | -3.13
23 | CC(C)n1ccnc1CN1CCCN(C(=O)c2cnc[nH]2)CC1 | -11.9

Row | SMILES | cytotoxicity at 10 µM [%]
24 | CCCN(CC1COc2ccccc2O1)C(=O)c1ncoc1CC (stereo unspecified) | -42.2
25 | CSc1ccc(NC(=O)NCC2CCCO2)cc1F (stereo unspecified) | -7.81
26 | Cc1n[nH]c(C)c1C1CCCN1C(=O)NCCSC(C)(C)C (stereo unspecified) | -11
27 | CN1CCN(C(=O)CCn2nnc3ccccc32)CC(C(N)=O)C1 (stereo unspecified) | 2.24
28 | Cn1ccnc1-c1ccc(NCC2COc3ccccc3O2)nn1 (stereo unspecified) | 3.31
29 | Cc1ccc(CN2CCc3c(CN4CCCC4)n[nH]c3C2)s1 | 4.41
30 | Cc1cc(C2CCCN2CCCc2nc3ccccc3o2)on1 (stereo unspecified) | -5.58
31 | O=C(Cc1ccccc1Cl)Nc1cnn(C2CCOC2)c1 (stereo unspecified) | 2.63
32 | O=C1CCC2(CCCN(c3ncc(Cl)cc3F)C2)CN1CC1CC1 (stereo unspecified) | 5.98
33 | CCN(C)c1ncnc2c1CCN(C(=O)NCc1cccnc1)CC2 | -126
34 | Cc1cnn(CC(=O)NC2CCCc3cc(OC(F)F)ccc32)c1 (stereo unspecified) | -0.653
35 | COc1ccc(Cn2ccnc2)cc1F | -7.27
36 | Cc1nc(CN2CCCC(N(C)CC(=O)Nc3cccnc3)C2)no1 (stereo unspecified) | -7.88
37 | Cc1cnn(CC2CCCCN2C(=O)c2ccc(NC3CC3)nc2)c1 (stereo unspecified) | -11.9
38 | CN1CCC(N(Cc2ccccc2)C(=O)c2nccn3ccnc23)CC1 | 3.52
39 | CNc1nc(C2CCN(C(=O)CC3CCCC3)C2)nc2c1CN(C)CC2 (stereo unspecified) | -40.4
40 | CC(C)c1nnc(CNCC2CCCN2c2cccnn2)o1 (stereo unspecified) | 1.05
41 | Cc1cnn(C2CCCN(C(=O)c3ccnc(-n4ccnc4)c3)C2)c1 (stereo unspecified) | -1.88
42 | Cc1ccc(N2CCCN(C(=O)C3CCCO3)CC2)nn1 (stereo unspecified) | -11.1
43 | COc1cc2cc(C)c(SCCN3CCCCC3)nc2cc1OC | -0.883
44 | CC(C)n1ncc2c1NC(=O)CC21C(=O)Nc2c(Cl)cc(Cl)cc21 (stereo unspecified) | 3.38
45 | COc1cc(CNC2CCc3nc(C)nn3C2)cc2c1OCO2 (stereo unspecified) | -11.6
46 | COc1ccc(CNC(=O)CCSCc2csc(C)n2)cn1 | -21.4

Row | SMILES | cytotoxicity at 10 µM [%]
47 | CCCC(NC(=O)c1cc(C)n(C2CC2)c1C)c1nnn[nH]1 (stereo unspecified) | -10.1
48 | CC(NS(N)(=O)=O)c1ccc(OCc2ccc(F)cc2)cc1 (stereo unspecified) | -2.98
49 | CCc1ccc(C(=O)N2CCCC3(CCCC(=O)N3C)C2)cc1 (stereo unspecified) | -5.72
50 | COCCCNS(=O)(=O)c1ccc(N2CCCCS2(=O)=O)cc1 | 0.308
51 | CN1CCN(c2ncccc2N)CC1 | 11.5
52 | Cc1cccc(NC(=O)N2CCCn3cnc(CN4CCCC4)c3C2)c1 | -12.2
53 | CN(C)C(C(=O)Nc1nccs1)c1c(F)cccc1Cl (stereo unspecified) | -44.4
54 | COC1CCCN(C(=O)NCc2ccc(C(=O)N(C)C(C)C)cc2)C1 (stereo unspecified) | -24.8
55 | c1cc(-c2noc(CN3CCn4c(nnc4C4CC4)C3)n2)co1 | -0.986
56 | O=C(CSCC1CC1)N1CCCC2(CCC(=O)N(CC3CC3)C2)C1 (stereo unspecified) | 3.8
57 | Cc1ccc(CN2CCCn3nnc(COCCN(C)C)c3C2)s1 | -114
58 | CNC(=O)CN1CC[C@H]2CN(C(=O)c3ccoc3)C[C@H]2C1 | -2.8
59 | Cc1cnc(N2CCc3cc(C(=O)O)c(N(C)C)nc3CC2)nc1 | -104
60 | COCCNC(=O)NCc1cccc(-n2ccnc2)c1 | 16.1
61 | CC(=O)c1cc(CN2C[C@@H](N(C)C)[C@H](C(C)C)C2)cs1 | 0.305
62 | CCOc1ccc(C(=O)N2CCCC2c2c(C)nn(C)c2Cl)cn1 (stereo unspecified) | -12.4
63 | Cc1nn(C)c(N(C)C)c1CNCc1ccc(C(=O)N(C)C)cc1 | -9.55
64 | CC(NC1CCN(CCS(C)(=O)=O)CC1)c1ccc(Cl)cc1 (stereo unspecified) | -6.51
65 | CC(=O)N1CCC(c2cccc(-c3cccc(C(=O)O)c3)n2)CC1 | -0.0353
66 | O=C(CCn1ccnc1)N1C[C@@H](O)[C@H](Oc2cccc(F)c2)C1 | -21.6
67 | Oc1nc(C2CCN(Cc3ccccn3)CC2)cc2ccccc12 | 11.8
68 | CS(=O)(=O)c1ccc(CN2CCCC3(C2)C(=O)Nc2ccccc23)cc1 (stereo unspecified) | -1.3
69 | CC(C)C(=O)N1CCC(CNc2nc(C(C)C)nc3c2cnn3C)CC1 | -4.25

Row | SMILES | cytotoxicity at 10 µM [%]
70 | Cc1cccnc1NC(=O)C1CSc2ncc(C)c(=O)n2C1 (stereo unspecified) | -1.62
71 | CC1c2ccc(F)cc2CCN1C(=O)c1nc(=O)[nH][nH]1 (stereo unspecified) | 15.6
72 | CC(C)(C)CN1CCCC12Cc1ccccc1CNC2=O (stereo unspecified) | 22.1
73 | Cc1ccccc1Cn1nnc2cc3c(cc2c1=O)OCCO3 | 1.11
74 | CCOC(=O)C1CCCN(Cc2cc(C#N)n(C)c2C)C1 (stereo unspecified) | 0.0308
75 | Cc1ccc(NC(=O)c2cccc(N(C)C)c2)nc1 | 8.77
76 | Cc1ccc(N2CCC3(CCN(C(=O)c4ccsc4)CC3)CC2)nn1 | 2.19
77 | Cc1ccc(S(=O)(=O)Nc2c(C)nc(N3CCCC3)nc2C)cc1 | -0.243
78 | COc1ncccc1C(=O)N1CC(c2nc(-c3cccs3)no2)C1 | -21.5
79 | CN(C)C(=O)NCc1nnc2n1CCN(Cc1cccs1)C2 | -150
80 | CC(C(=O)Nc1ccc(N2CCCC2)nc1)n1ccnc1 (stereo unspecified) | -8.53
81 | Cc1nc(CNc2nc(-c3ccco3)nc3c2CCNCC3)n[nH]1 | -9.08
82 | CCN(Cc1ccncc1)C1CCCN(C/C=C/c2ccc(F)cc2)C1 (stereo unspecified) | 6.61
83 | COc1ccc(Cn2c(C3CCNCC3)cc3cccnc32)cc1 | -4.45
84 | c1ccc(CN2CCC(Nc3ncnc4c3CCNCC4)C2)cc1 (stereo unspecified) | 8.03
85 | COc1ccnc(N2C[C@H]3CC[C@@H](C2)N(CC2CC2)C3)n1 | -0.65
86 | COc1ccc(-c2ccncc2)cc1CNC1CCCC1 | -47.7
87 | CCOCCNC(=O)c1cccc(S(=O)(=O)NC[C@@H]2C[C@H](F)CN2)c1 | -18.8
88 | CC(C)n1nnnc1-c1ccc(NC(=O)CCC(F)(F)F)cc1F | -2.5
89 | COc1nn(C)c2c1CCCN(S(=O)(=O)c1cccs1)C2 | -112
90 | O=C(CN1CCCCC1=O)N1CCC2(CC1)[C@H](O)C[C@@H]2O | -1.74
91 | CO[C@H]1CCN(C(=O)c2ccc3[nH]nnc3c2)C[C@@]12CCCO2 | -5.38
92 | COC1CCN(S(=O)(=O)NCC2COc3ccccc3C2)CC1 (stereo unspecified) | -1.08

Row | SMILES | cytotoxicity at 10 µM [%]
93 | CC(C)C1CN(c2nccc(N)n2)CCC(=O)N1Cc1ccc(F)cc1 (stereo unspecified) | -5.04
94 | Cc1cc(Br)ccc1C(=O)N(C)CCNS(C)(=O)=O | -54.1
95 | Cc1nc2ccccc2n1Cc1cc(C(=O)N2C[C@@H](C)O[C@@H](C)C2)no1 | 25.7
96 | CCOCC(O)CN1CCN(C(=O)c2cnc3n[nH]c(C)c3c2)CC1 (stereo unspecified) | -7.69
97 | CCNC(c1ccc(Br)cc1)c1cccnc1 (stereo unspecified) | -0.1
98 | O=C(NCCc1cccnc1)c1ccc2nccn2c1 | -38.6
99 | COc1ccc(CN2CC[C@H](NC(C)=O)[C@@H](O)CC2)c(F)c1 | -11.1
100 | CC(C)c1cc(N2CCC(NS(C)(=O)=O)C2)nc(C(C)C)n1 (stereo unspecified) | 4.34
101 | Cc1ncc(S(=O)(=O)Nc2ccnn2C(C)C)[nH]1 | 9.68
102 | COc1cc(NC(=O)NC2CC2)ccc1N1CCOC1=O | -6.44
103 | Cc1n[nH]c(C2CN(C(=O)c3cc4c(s3)CCCC4)CCO2)n1 (stereo unspecified) | -14.9
104 | CCSCCC(=O)Nc1ncn(Cc2cccnc2)n1 | 25.1
105 | Fc1cnc(N2CCn3cc(CNc4ccccn4)nc3C2)nc1 | -0.665
106 | CC(C)CC(C#N)NC(=O)CCNC(=O)C(C)(C)C (stereo unspecified) | -3.3
107 | Cn1cc(N2C(=O)CC[C@@H]3[C@H]2CCN3Cc2ccncc2)cn1 | -8.85
108 | CCN(CCCNC(=O)c1ccc(C)[nH]c1=O)S(C)(=O)=O | -8.01
109 | Cc1cc(C)nc(CNC(=O)C(c2cccnc2)N2CCOCC2)n1 (stereo unspecified) | -1.43
110 | COc1cccc(-c2cc(CN)ccc2F)c1F | -12.4
111 | CC(=O)N1CCN(C(=O)C(C)n2cncn2)CC1 (stereo unspecified) | 1.64
